≈ marks a conversion by molar mass, not a printed value. Values belong to the molecule of their own block, whether it stands above or below them. Calls of active or inactive are those of the source.
How the values were obtained:
Candida albicans [1] = experiment: Antifungal activity against Candida albicans ATCC 10231; type: functional
Outline: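 Planktonic C. albicans ATCC 10231 cells; compounds tested up to 128 μg/mL. MIC50 defined as lowest concentration producing 50% growth inhibition; three independent experiments, each in triplicate, values given as median.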

Candida albicans [2] = experiment: Antibiofilm activity against Candida albicans ATCC 10231 assessed as reduction in mature biofilm; type: functional
Outline: (§1)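 C. albicans ATCC 10231 biofilm, tested during formation and as mature (48 h) biofilm; compounds tested up to 128 μg/mL. BMIC50 taken as lowest concentration giving 50% decrease of biofilm relative to untreated growth control; three independent experiments in triplicate, median reported.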

Candida albicans [3] = experiment: Antibiofilm activity against Candida albicans ATCC 10231 assessed as inhibition of biofilm formation; type: functional; outline: as §1
[4] = Metal chelating activity assessed as Fe3+-compound complex formation by UV-visible spectrophotometry
Outline: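 Stoichiometry of ligand–Fe3+ complex found by Job's method of continuous variations from UV titration spectra, Job's plot read at 302 nm; stability constant (logKstab) then calculated by UV–Vis spectroscopy for the determined stoichiometry.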

[5] = Metal chelating activity assessed as Cu2+-compound complex formation by UV-visible spectrophotometry
Outline: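 UV–Vis spectroscopic titration of the ligand with Cu2+. The stability constant was calculated from the spectra once the 1:1 stoichiometry was known, and is reported as logKstab ±.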

[6] = Toxicity in Galleria mellonella larvae assessed as survival at 256 ug/ml measured after 72 hrs relative to control; settings: at 256 µg/mL
Outline: (§2)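 G. mellonella larvae were injected with 20 μL of compound in sterile water containing less than 1% v/v DMSO, into the last left pro-leg. Doses were 32–512 µg/mL. Survival was scored at 24, 48 and 72 h and is given as the mean percentage of three independent experiments.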

[7] = Toxicity in Galleria mellonella larvae assessed as survival at 256 ug/ml measured after 24 hrs relative to control; settings: at 256 µg/mL; outline: as §2
[8] = Toxicity in Galleria mellonella larvae assessed as survival at 512 ug/ml measured after 72 hrs relative to control; settings: at 512 µg/mL; outline: as §2
[9] = Toxicity in Galleria mellonella larvae assessed as survival at 512 ug/ml measured after 48 hrs relative to control; settings: at 512 µg/mL; outline: as §2
[10] = Toxicity in Galleria mellonella larvae assessed as survival at 32 ug/ml measured after 24 hrs relative to control; settings: at 32 µg/mL; outline: as §2
Candida albicans [11] = experiment: Antibiofilm activity against Candida albicans ATCC 10231 assessed as inhibition of biofilm formation in presence of Fe3+; type: functional, organism-based; settings: dose 8-128 µg/ml
Outline: (§3)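 C. albicans ATCC 10231 biofilm-formation assay run in culture medium enriched with increasing concentrations of Fe3+ or Cu2+. BMIC50 is the lowest drug concentration giving a 50% decrease of biofilm relative to the untreated growth control. Three independent experiments in triplicate; data reported as percentage of inhibition ± standard deviation.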

[12] = Toxicity in Galleria mellonella larvae assessed as survival at 64 ug/ml measured after 48 hrs relative to control; settings: at 64 µg/mL; outline: as §2
[13] = Toxicity in Galleria mellonella larvae assessed as survival at 512 ug/ml measured after 24 hrs relative to control; settings: at 512 µg/mL; outline: as §2
Candida albicans [14] = experiment: Antibiofilm activity against Candida albicans ATCC 10231 assessed as inhibition of biofilm formation in presence of Cu2+; type: functional, organism-based; settings: dose 8-128 µg/ml; outline: as §3
[15] = Metal chelating activity assessed as stoichiometry ratio of 1:1 for Fe3+-compound complex formation by UV-visible spectrophotometry
[16] = Toxicity in Galleria mellonella larvae assessed as survival at 128 ug/ml measured after 24 hrs relative to control; settings: at 128 µg/mL; outline: as §2
[17] = Metal chelating activity assessed as stoichiometry ratio of 1:1 for Cu2+-compound complex formation by UV-visible spectrophotometry
[18] = Toxicity in Galleria mellonella larvae assessed as survival at 64 ug/ml measured after 24 hrs relative to control; settings: at 64 µg/mL; outline: as §2
[19] = Toxicity in Galleria mellonella larvae assessed as survival at 128 ug/ml measured after 48 hrs relative to control; settings: at 128 µg/mL; outline: as §2
[20] = Toxicity in Galleria mellonella larvae assessed as survival at 64 ug/ml measured after 72 hrs relative to control; settings: at 64 µg/mL; outline: as §2
[21] = Toxicity in Galleria mellonella larvae assessed as survival at 32 ug/ml measured after 72 hrs relative to control; settings: at 32 µg/mL; outline: as §2
[22] = Toxicity in Galleria mellonella larvae assessed as survival at 256 ug/ml measured after 48 hrs relative to control; settings: at 256 µg/mL; outline: as §2
[23] = Toxicity in Galleria mellonella larvae assessed as survival at 32 ug/ml measured after 48 hrs relative to control; settings: at 32 µg/mL; outline: as §2
[24] = Toxicity in Galleria mellonella larvae assessed as survival at 128 ug/ml measured after 72 hrs relative to control; settings: at 128 µg/mL; outline: as §2

- MIC50 (Candida albicans [1]): > 128 µg/mL
SMILES: Cc1c(OCc2ccccc2)c(=O)ccn1CCCCNC(=O)Cc1ccc(CC(C)C)cc1
- MBIC50 (Candida albicans [2]): >128 µg/mL
- MBIC50 (Candida albicans [3]): 64 µg/mL

- MIC50 (Candida albicans [1]): 32 µg/mL
SMILES: Cc1c(O)c(=O)ccn1CCCc1ccccc1.Cl
- MBIC50 (Candida albicans [2]): >128 µg/mL
- MBIC50 (Candida albicans [3]): 32 µg/mL

- MIC50 (Candida albicans [1]): > 128 µg/mL
SMILES: Cc1c(O)c(=O)ccn1CCCCNC(=O)C(C)c1ccc(C(=O)c2ccccc2)cc1 (centres undefined)
- MBIC50 (Candida albicans [2]): >128 µg/mL
- MBIC50 (Candida albicans [3]): 128 µg/mL

- MIC50 (Candida albicans [1]): > 128 µg/mL
SMILES: Cc1c(OCc2ccccc2)c(=O)ccn1CCCCNC(=O)Cc1ccccc1
- MBIC50 (Candida albicans [2]): >128 µg/mL
- MBIC50 (Candida albicans [3]): >128 µg/mL

- MIC50 (Candida albicans [1]): 8 µg/mL (≈ 21.6 µM)
SMILES: Cc1c(O)c(=O)ccn1CCCCNC(=O)Cc1ccc(CC(C)C)cc1
- MBIC50 (Candida albicans [2]): 128 µg/mL
- MBIC50 (Candida albicans [3]): 64 µg/mL

- MIC50 (Candida albicans [1]): > 128 µg/mL
SMILES: Cc1c(OCc2ccccc2)c(=O)ccn1CCCCn1ccc(=O)c(OCc2ccccc2)c1C
- MBIC50 (Candida albicans [2]): >128 µg/mL
- MBIC50 (Candida albicans [3]): 128 µg/mL

- MIC50 (Candida albicans [1]): > 128 µg/mL
SMILES: Cc1c(O)c(=O)ccn1CCCCNC(=O)Cc1ccccc1
- MBIC50 (Candida albicans [2]): >128 µg/mL
- MBIC50 (Candida albicans [3]): >128 µg/mL

The remaining lines, values behind:

SMILES: Cc1c(O)c(=O)ccn1CCCCNC(=O)C(C)c1ccc(CC(C)C)cc1 (centres undefined)
- MIC50 (Candida albicans [1]): 4 µg/mL (≈ 10.4 µM)
- MBIC50 (Candida albicans [2]): >128 µg/mL
- Activity [4]: Active
- MBIC50 (Candida albicans [3]): 128 µg/mL
- Activity [5]: Active

SMILES: Cc1c(OCc2ccccc2)c(=O)ccn1CCCc1ccccc1
- MIC50 (Candida albicans [1]): > 128 µg/mL
- MBIC50 (Candida albicans [2]): >128 µg/mL
- MBIC50 (Candida albicans [3]): >128 µg/mL

SMILES: Cc1c(O)c(=O)ccn1CCCCc1ccccc1.Cl
- survival at 72 h [6]: 100%
- survival at 24 h [7]: 100%
- MIC50 (Candida albicans [1]): 16 µg/mL
- survival at 72 h [8]: 86%
- survival at 48 h [9]: 96%
- survival at 24 h [10]: 100%
- inhibition (Candida albicans [11]): Dose-Dependent Effect
- survival at 48 h [12]: 100%
- survival at 24 h [13]: 100%
- MBIC50 (Candida albicans [2]): >128 µg/mL
- Activity [4]: Active
- inhibition (Candida albicans [14]): Dose-Dependent Effect
- Activity [15]: Active
- survival at 24 h [16]: 100%
- MBIC50 (Candida albicans [3]): 16 µg/mL
- Activity [17]: Active
- survival at 24 h [18]: 100%
- survival at 48 h [19]: 100%
- survival at 72 h [20]: 100%
- survival at 72 h [21]: 100%
- Activity [5]: Active
- survival at 48 h [22]: 100%
- survival at 48 h [23]: 100%
- survival at 72 h [24]: 100%

SMILES: Cc1c(O)c(=O)ccn1CCCCCn1ccc(=O)c(O)c1C.Cl.Cl
- MIC50 (Candida albicans [1]): > 128 µg/mL
- MBIC50 (Candida albicans [2]): >128 µg/mL
- MBIC50 (Candida albicans [3]): 128 µg/mL

SMILES: Cc1c(O)c(=O)ccn1CCCCn1ccc(=O)c(O)c1C.Cl.Cl
- MIC50 (Candida albicans [1]): > 128 µg/mL
- MBIC50 (Candida albicans [2]): >128 µg/mL
- MBIC50 (Candida albicans [3]): >128 µg/mL

SMILES: Cc1c(OCc2ccccc2)c(=O)ccn1CCCCCCn1ccc(=O)c(OCc2ccccc2)c1C
- MIC50 (Candida albicans [1]): > 128 µg/mL
- MBIC50 (Candida albicans [2]): >128 µg/mL
- MBIC50 (Candida albicans [3]): >128 µg/mL

SMILES: Cc1c(O)c(=O)ccn1CCCn1ccnc1.Cl
- MIC50 (Candida albicans [1]): > 128 µg/mL
- MBIC50 (Candida albicans [2]): >128 µg/mL
- MBIC50 (Candida albicans [3]): >128 µg/mL

SMILES: Cc1c(OCc2ccccc2)c(=O)ccn1CCCCc1ccccc1
- MIC50 (Candida albicans [1]): > 128 µg/mL
- MBIC50 (Candida albicans [2]): >128 µg/mL
- Activity [4]: Active
- MBIC50 (Candida albicans [3]): >128 µg/mL

SMILES: Cc1c(OCc2ccccc2)c(=O)ccn1CCCn1ccnc1
- MIC50 (Candida albicans [1]): > 128 µg/mL
- MBIC50 (Candida albicans [2]): >128 µg/mL
- MBIC50 (Candida albicans [3]): >128 µg/mL

SMILES: COc1ccccc1Cn1ccc(=O)c(OCc2ccccc2)c1C
- MIC50 (Candida albicans [1]): > 128 µg/mL
- MBIC50 (Candida albicans [2]): >128 µg/mL
- MBIC50 (Candida albicans [3]): >128 µg/mL

SMILES: Cc1c(OCc2ccccc2)c(=O)ccn1CCCCCn1ccc(=O)c(OCc2ccccc2)c1C
- MIC50 (Candida albicans [1]): > 128 µg/mL
- MBIC50 (Candida albicans [2]): >128 µg/mL
- MBIC50 (Candida albicans [3]): >128 µg/mL

SMILES: COc1ccccc1Cn1ccc(=O)c(O)c1C.Cl
- MIC50 (Candida albicans [1]): > 128 µg/mL
- MBIC50 (Candida albicans [2]): >128 µg/mL
- MBIC50 (Candida albicans [3]): >128 µg/mL

SMILES: Cc1c(OCc2ccccc2)c(=O)ccn1CCCCNC(=O)C(C)c1ccc(CC(C)C)cc1 (centres undefined)
- MIC50 (Candida albicans [1]): > 128 µg/mL
- MBIC50 (Candida albicans [2]): >128 µg/mL
- Activity [4]: Active
- MBIC50 (Candida albicans [3]): 32 µg/mL

SMILES: Cc1c(OCc2ccccc2)c(=O)ccn1CCCCNC(=O)C(C)c1ccc(C(=O)c2ccccc2)cc1 (centres undefined)
- MIC50 (Candida albicans [1]): > 128 µg/mL
- MBIC50 (Candida albicans [2]): >128 µg/mL
- MBIC50 (Candida albicans [3]): >128 µg/mL

SMILES: Cc1c(O)c(=O)ccn1CCCCCCn1ccc(=O)c(O)c1C.Cl.Cl
- MIC50 (Candida albicans [1]): > 128 µg/mL
- MBIC50 (Candida albicans [2]): >128 µg/mL
- MBIC50 (Candida albicans [3]): >128 µg/mL

SMILES: Cc1c(O)c(=O)ccn1C [DEFERIPRONE]
- MIC50 (Candida albicans [1]): 128 µg/mL (≈ 920 µM)
- MBIC50 (Candida albicans [2]): 128 µg/mL
- MBIC50 (Candida albicans [3]): 32 µg/mL

— ChEMBL document CHEMBL4834441, “Design, synthesis and biological evaluation of a series of iron and copper chelating deferiprone derivatives as new agents active against Candida albicans” (Bioorg Med Chem Lett, 2021)
